DDE Tn6 FP inh – inhibitors of Tn6 peptide binding to human fibrin DD(E); Fibrin DD(E) TRITC-Tn6 fluorescence polarization displacement; inhibition, % at 8.3 µM; hit rate 0.21% among 370,000; AID 720509;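 active means inhibition above a per-campaign cutoff: mean of compounds within control limits plus 3 SD, cut at about 15% in these data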
DDE Tn7 FP inh – DD(E)-Tn7 binding inhibition, primary FP screen | hit rate 0.13% among 370,000 | P02675 | FP displacement of FITC-Tn7 peptide from fibrin DD(E); 0% = median of compound wells per plate | inhibition, % at 8.3 µM | AID 720508;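 active means inhibition above the mean of compounds falling within the control limits plus 3 SD of them, cut at about 14% in these data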
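Also added: labelled Tn7 tracer, 0.1 µM; Assay system: human fibrin DD(E) protein; Amount: 2 µM fibrin DD(E); Schedule: 10 min compound pre-incubation, 3 h probe incubation at room temperature; Repeats: one replicate per compound; Read-out basis: percent inhibition; Measured by: fluorescence polarization of the labelled Tn7 tracer.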
CAL PDZ FP-1 – CAL PDZ (human) peptide binding inhibition. Q9HD26. purified CAL PDZ, TMR-peptide fluorescence polarization, 1 h. inhibition, % at 24.9 µM. hit rate 0.92% among 300,000. AID 602252;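 active means mean inhibition of at least 30% with at least half of replicates also reaching 30%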
CAL PDZ FP-2 – human CAL PDZ-peptide interaction inhibition. Q9HD26. purified CAL PDZ, TMR-peptide fluorescence polarization, 1 h. inhibition, % at 20 µM. hit rate 0.02% among 330,000. AID 504414;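 active means highest replicate inhibition of at least 40%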
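material = purified tagged CAL PDZ domain construct (CerCALP) | compound dosing = 20 µM, one dose | times = 1 h at RT | measured by = fluorescence polarization from S- and P-plane intensities, G-factor corrected | read-out = inhibition from polarization loss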
ARNT TACC3 PPI – disruptors of human ARNT/TACC3 interaction; AID 623870; AlphaScreen His-ARNT PAS-B/GST-TACC3 binding, luminescence; TACC3 fragment carries E629A point mutation; inhibition, % at 9.99 µM; Q9Y6A5; hit rate 0.66% among 390,000;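 active means mean inhibition of replicates at least 50% and at least half of replicates each reaching 50%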
GRK2 inh – inhibitors of human GRK2 displacing RNA aptamer. P25098. bead flow cytometry, FAM-aptamer displacement from GRK2. inhibition of aptamer binding, % at 10 µM. hit rate 0.59% among 330,000;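 active means inhibition of aptamer binding above 40%, roughly 3 SD of noise, on plates passing a quality check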;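 further: median bead fluorescence of bound FAM aptamer so fluorescent compounds give negative values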
Large screens that a line does not name were inactive. Most compounds without a hit are left out; they make up all but 1.8% or so of the library.

CCCCCCOc1ccc(N2C(=O)CC(N3CCN(C(=O)c4ccco4)CC3)C2=O)cc1 (stereo not given)	none
O=C1NC[C@H](Cc2ccc(O)cc2)N(C[C@@H]2CCCN2C[C@H](Cc2ccccc2)N2C[C@H](Cc3ccc(O)cc3)N(CC3CCCCCC3)C(=O)C2=O)C1=O	none (no result: CAL PDZ FP-1, CAL PDZ FP-2, ARNT TACC3 PPI, GRK2 inh)
Cc1cccc(NC(=O)CSc2cccc3cccnc23)c1C	ARNT TACC3 PPI 83.7
CSc1ccccc1NC(=O)CN(C)CC(=O)Nc1ccc(S(=O)(=O)N2CCCC2)cc1	CAL PDZ FP-1 48
Clc1ccccc1CN1CCN(/N=C/C=C/c2ccco2)CC1	none
COC(=O)Cc1c(O)ccn(Cc2ccccc2OC)c1=O	CAL PDZ FP-1 47
O=C1c2cc(CO)cc(O)c2C(=O)c2c(O[C@@H]3OC(CO)[C@@H](O)[C@@H](O)[C@@H]3O)cccc21 (stereo not given in full)	none
CNC[C@@H]1Oc2ccc(NC(=O)Nc3cccc4ccccc34)cc2CC(=O)N([C@H](C)CO)C[C@@H]1C	none (no result: DDE Tn6 FP inh, DDE Tn7 FP inh, CAL PDZ FP-1, CAL PDZ FP-2, GRK2 inh)
Cc1ccc(C(=O)N/N=C/c2ccc(-c3cccc(Cl)c3)o2)cn1	none
O=C(NC(=S)NCCN1CCOCC1)c1ccc(F)cc1	none
CN(CC(=O)Nc1ccc(S(=O)(=O)N2CCOCC2)cc1)Cc1ccc(F)cc1	none
COc1ccc(-c2csc3ncnc(N4CCN(c5ccccc5O)CC4)c23)cc1	none (no result: DDE Tn6 FP inh, DDE Tn7 FP inh)
CCCC(C)NC(=O)CSc1nnc(-c2c[nH]c3ccccc23)o1 (stereo not given)	CAL PDZ FP-1 46.4
CN1c2ccc(-c3ccccc3)cc2[C@@H]2[C@@H](CCN2C(=O)NC2CCCC2)[C@@H]1CO	none (no result: DDE Tn6 FP inh, DDE Tn7 FP inh, CAL PDZ FP-1, CAL PDZ FP-2, GRK2 inh)
O=C1CCCC(O)=C1N=Nc1ccc(C(=O)O)cc1	none
CN(C)c1ccc(NC2=C(Cl)C(=O)c3ccccc3C2=O)cc1	ARNT TACC3 PPI 52.8
Cc1ccc(NC(=O)CN2CCCC2c2cccn2C)c(Br)c1 (stereo not given)	CAL PDZ FP-1 38.7
O=[N+]([O-])c1ccc(Oc2cccc3cccnc23)c([N+](=O)[O-])c1	ARNT TACC3 PPI active
O=C(Nc1cc(F)ccc1F)N1CCCCN2[C@@H](CO)[C@@H](c3ccc(-c4cncnc4)cc3)[C@@H]2C1	none (no result: DDE Tn6 FP inh, DDE Tn7 FP inh, CAL PDZ FP-1, CAL PDZ FP-2, GRK2 inh)
COCC(=O)N(Cc1cc2ccccc2[nH]c1=O)c1ccc(OC)cc1	CAL PDZ FP-1 62
COc1ccc(NC(=O)CNC(=O)C2CCCCC2)cc1	CAL PDZ FP-1 53
COc1cccc(-c2ccnc3[nH]n(-c4ccccc4)c(=O)c23)c1	CAL PDZ FP-1 67
O=C(c1ccc(N2CCCC2=O)cc1)N1CCN(c2ccccc2F)CC1	CAL PDZ FP-1 56
Nn1c(SCC(=O)Nc2ccc3c(c2)OCCO3)nnc1-c1ccccn1	ARNT TACC3 PPI 69.7
Cc1ccc(NC(=O)CN2CCCC2c2cccn2C)cc1C (stereo not given)	none
S=C(Nc1ccccc1Cl)NC1CCC(NC(=S)Nc2ccccc2Cl)CC1 (stereo not given)	CAL PDZ FP-1 31.3
C[C@@H]1CN([C@H](C)CO)C(=O)Cc2cc(N(C)C)ccc2O[C@H]1CN(C)CC1CC1	none (no result: DDE Tn6 FP inh, DDE Tn7 FP inh, CAL PDZ FP-1, CAL PDZ FP-2, GRK2 inh)
CCOC(=O)C1(C)CCCN(C(=O)CCc2ccccc2)C1 (stereo not given)	none (no result: CAL PDZ FP-1, CAL PDZ FP-2, ARNT TACC3 PPI, GRK2 inh)
CCOc1ccc(CN(C)C(C)C(=O)NCc2ccccc2)cc1 (stereo not given)	none
COCCNc1nc(=S)[nH]c2cc(OC)c(OC)cc12	ARNT TACC3 PPI 58.7
CCN(CC)c1ccc(N=Cc2ccc(N(CC)CC)cc2O)cc1	none (no result: CAL PDZ FP-1)
COc1ccccc1OCC(=O)N/N=C/c1cccc2cccnc12	ARNT TACC3 PPI 77.9 (no result: CAL PDZ FP-1)
CCCN1C[C@@H](C)[C@@H](OC)CN(C)C(=O)c2cc(NC(=O)c3ccccc3F)ccc2OC[C@@H]1C	none (no result: DDE Tn6 FP inh, DDE Tn7 FP inh, CAL PDZ FP-1, CAL PDZ FP-2, GRK2 inh)
Cc1cc(Cl)ccc1N(CC(=O)NCCSCc1ccco1)S(C)(=O)=O	CAL PDZ FP-1 99
CN(Cc1ccccc1)C(=O)c1cccc(NC(=O)Cc2ccc(NC(=O)C3CCCN(C(=O)C4CCCC4)C3)cc2)c1 (stereo not given)	none (no result: GRK2 inh)
C[C@@H]1CCCCO[C@H](CN(C)C(=O)c2ccccc2)[C@@H](C)CN([C@H](C)CO)C(=O)c2cc(NC(=O)CCC(F)(F)F)ccc2O1	none (no result: DDE Tn6 FP inh, DDE Tn7 FP inh, CAL PDZ FP-1, CAL PDZ FP-2, GRK2 inh)
Cc1ccc(CNS(=O)(=O)c2c(C(=O)N3CCCCCC3)c(C)n(C)c2C)cc1	CAL PDZ FP-1 76
